We go through three molecules from paper PMC3549632 (Biochemistry, 2012).

The target in experiment [1] is T1, SULT1A1 (Homo sapiens, UniProt P50225). In words: Presteady state. The experiment is classed as binding. The following applies: for koff: pH 7.4, 25 °C.
Experiment [2] deals with T1, SULT1A1. The experiment is classed as binding. In short, it runs like this:
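Purified tag-cleaved human SULT1A1 in 5.0 mM MgCl2, 25 mM potassium phosphate pH 7.4, 0 or 125 μM PAP, 25 ± 2 °C. Ligand titrated from ethanol:water (1:1), final ethanol <0.5%. Intrinsic fluorescence quenching read at λex 290 nm. Triplicate titrations averaged, ΔI/ΔImax vs total ligand least-squares fit with a quadratic single-site-per-monomer model, giving apparent […].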

The target in experiment [3] is T1, SULT1A1. Nature of the experiment: SULT1A1 intrinsic hydrolysis of PAPS. In kind it is biochemical. Particulars: saturating 35S-PAPS (7.0 μM), MgCl2 5.0 mM, KPO4 25 mM, pH 7.4, 25 °C.
Setting [4] is: pH 7.4, enzyme species PAPS·E (saturating PAPS).

Where two headings read alike, the source gives them in different places.

T1 sequence (P50225 whole entry): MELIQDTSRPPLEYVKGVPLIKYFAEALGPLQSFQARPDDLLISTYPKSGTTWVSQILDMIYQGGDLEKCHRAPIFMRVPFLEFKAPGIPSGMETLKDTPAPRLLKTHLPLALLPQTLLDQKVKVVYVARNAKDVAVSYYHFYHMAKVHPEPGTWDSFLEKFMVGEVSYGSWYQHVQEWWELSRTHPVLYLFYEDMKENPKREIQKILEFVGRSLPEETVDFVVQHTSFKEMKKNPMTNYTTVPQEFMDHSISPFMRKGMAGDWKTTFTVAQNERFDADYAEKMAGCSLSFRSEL

For the molecule `C[C@]12CC[C@@H]3c4ccc(O)cc4CC[C@H]3[C@@H]1CC[C@@H]2O` [E2, estradiol], the dissociation constant Kd is 1300 nM at SULT1A1 [1] and 1700 nM at SULT1A1 [2]. Also, the koff was found to be 1.6 s⁻¹ on SULT1A1 [1] (pH 7.4, enzyme species E) and 1.9 s⁻¹ on SULT1A1 [1] (setting [4]). Further, the “effect of PAPS on binding on- and off-rate constants” value at SULT1A1 [1] (saturating PAPS) was “not significantly affected”.
For `Nc1ncnc2c1ncn2[C@@H]1O[C@H](COP(=O)(O)OS(=O)(=O)O)[C@@H](OP(=O)(O)O)[C@H]1O` [PAPS, 3′-phosphoadenosine 5′-phosphosulfate], the “kcat (app) for SULT1A1 hydrolysis of PAPS” value at SULT1A1 [3] is 0.000767 s⁻¹.
As to `C[C@]12CC[C@@H]3c4ccc(O)cc4C[C@@H](CCCCCCCCC[S+]([O-])CCCC(F)(F)C(F)(F)F)[C@H]3[C@@H]1CC[C@@H]2O` (stereo partly drawn) [fulvestrant, (7R,8R,9S,13S,14S,17S)-13-methyl-7-[9-(4,4,5,5,5-pentafluoropentyl-sulfinyl)nonyl]-6,7,8,9,11,12,14,15,16,17,-decahydrocyclopenta[α]phenanthrene-3,17-diol], the “fold decrease in apparent on-rate constant at saturating PAPS” value on SULT1A1 [1] (E vs PAPS·E) was 26 fold. Also, the Kd on SULT1A1 [1] (Kd (koff/kon), enzyme species E, calculated from rate constants) is 270 nM; at SULT1A1 [2] (Kd, enzyme species E (zero PAP, open form), pH 7.4, 25 °C) it was 280 nM; on SULT1A1 [2] (Kd, enzyme species PAP·E (saturating PAP, 125 μM; closed form), pH 7.4, 25 °C) it was 6900 ± 900 nM. Also, the off-rate (koff) came out at 1.8 s⁻¹ at SULT1A1 [1] (pH 7.4, enzyme species E) and 1.7 s⁻¹ at SULT1A1 [1] (setting [4]). The “effect of PAPS on off-rate constant” value on SULT1A1 [1] (saturating PAPS) is given as “not affected”.
